This is an account of results in ChEMBL document CHEMBL3244366, “Synthesis and biochemical evaluation of inhibitors of estrogen biosynthesis” (J Med Chem, 1978).

For data set [1], the target named is T1, Aromatase (Homo sapiens, UniProt P11511).
T1 sequence (P11511 whole entry): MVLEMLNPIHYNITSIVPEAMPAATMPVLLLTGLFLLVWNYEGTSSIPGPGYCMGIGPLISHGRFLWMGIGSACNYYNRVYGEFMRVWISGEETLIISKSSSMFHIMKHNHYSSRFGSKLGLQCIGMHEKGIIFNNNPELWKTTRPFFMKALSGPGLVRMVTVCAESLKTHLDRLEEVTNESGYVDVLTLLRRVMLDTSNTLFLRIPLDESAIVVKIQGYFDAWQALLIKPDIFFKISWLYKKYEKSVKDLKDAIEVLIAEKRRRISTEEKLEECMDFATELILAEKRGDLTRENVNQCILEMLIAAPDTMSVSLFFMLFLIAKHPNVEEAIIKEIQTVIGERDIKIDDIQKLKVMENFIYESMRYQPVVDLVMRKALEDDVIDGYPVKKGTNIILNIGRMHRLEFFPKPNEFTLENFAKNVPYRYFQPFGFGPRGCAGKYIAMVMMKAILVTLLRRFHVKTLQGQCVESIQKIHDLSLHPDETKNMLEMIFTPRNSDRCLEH
Put plainly: Inhibition of human placental microsomal aromatase assessed as inhibition of [C14]estrone/[C14]estradiol formation using 1.25 uM [C14]androstenedione substrate at 12.5 uM by liquid scintillation counting. The method, boiled down:
(§1)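 Screen, run in duplicate: [14C]androstenedione 1.25 μM with inhibitor at 6.25 or 12.5 μM, human placental microsomes (0.25 mg protein/3.0 mL), NADPH-generating system (NADP+ 1.71 mM, glucose 6-phosphate 2.85 mM, G6PDH) in 0.1 M phosphate pH 7.0. 5 min preincubation, then 15.0 min at 37 °C; estrogens separated on alumina TLC and counted; expressed as percent inhibition versus uninhibited controls.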

Data set [2] deals with T1, Aromatase. The data set is described as follows: Inhibition of human placental microsomal aromatase assessed as inhibition of [C14]estrone/[C14]estradiol formation using 1.25 uM [C14]androstenedione substrate at 6.25 uM by liquid scintillation counting. In short, it runs like this: as §1
The target of data set [3] is T1, Aromatase. Put plainly: Apparent inhibition of human placental microsomal aromatase assessed as [C14]estrone/[C14]estradiol formation using 0.075 to 0.515 uM [C14]androstenedione substrate by liquid scintillation counting. The settings on record: read-out: Ki(app). In short, it runs like this: (§2)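 Twice-washed human term placental microsomes (0.25 mg protein) in 3.5 mL 0.1 M sodium phosphate pH 7.0 with NADP+ 1.71 mM, glucose 6-phosphate 2.85 mM, G6PDH 1.0 unit; [14C]androstenedione 0.075–0.515 μM plus one inhibitor level; 37 °C, 8.0 min (<10% product). Estrogens extracted with ethyl acetate, alumina TLC, counted; duplicates; apparent Ki and inhibition type from weighted Lineweaver-Burk.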

The target of data set [4] is T1, Aromatase. Put plainly: Competitive inhibition of human placental microsomal aromatase assessed as [C14]estrone/[C14]estradiol formation using [C14]androstenedione substrate by liquid scintillation counting. The method, boiled down: as §2

pKi: −log10 of the molar value.

For `C[C@@]12C(=CC(=O)C[C@@H]1Sc1ccccc1)CC[C@@H]1[C@@H]2CC[C@]2(C)C(=O)CC[C@@H]12`, the inhibition at 12.5 µM in data set [1] amounted to 24.2%. Moreover, the inhibition at 6.25 µM in data set [2] came to 21.2%.
For `C[C@@]12C(=CC(=O)C[C@@H]1SCc1ccccc1)CC[C@@H]1[C@@H]2CC[C@]2(C)C(=O)CC[C@@H]12`, in that order: 15.5% and 20.8%.
For `CCN(CC)c1ccc(CS[C@H]2CC(=O)C=C3CC[C@@H]4[C@H](CC[C@]5(C)C(=O)CC[C@@H]45)[C@]32C)cc1`, in that order: 36.3% and 32.2%.
In the case of `CCCCS[C@@H]1CC2=CC(=O)CC[C@]2(C)[C@H]2CC[C@]3(C)C(=O)CC[C@H]3[C@H]12`, in data set [1], the inhibition at 12.5 µM was found to be 74.1%. Besides, in data set [2], the inhibition at 6.25 µM is 62.4%. The pKi in data set [3] was 7.24. In data set [4], the “inhibition (INH)” value is reported as “Active”.
On to `C[C@]12CCC(=O)C=C1C[C@@H](Sc1ccccc1)[C@@H]1[C@@H]2CC[C@]2(C)C(=O)CC[C@@H]12`, for which the inhibition at 12.5 µM in data set [1] was 46.7%. In addition, the inhibition at 6.25 µM in data set [2] amounted to 45.3%.
Consider `C[C@]12CCC(=O)C=C1C[C@@H](SCc1ccccc1)[C@@H]1[C@@H]2CC[C@]2(C)C(=O)CC[C@@H]12`, for which, in data set [1], the inhibition at 12.5 µM worked out at 84.1%. The inhibition at 6.25 µM in data set [2] amounted to 66.7%. Besides, the pKi in data set [3] is 7.16. Moreover, in data set [4], the “inhibition (INH)” value is reported as “Active”.
Regarding `CCN(CC)c1ccc(CS[C@@H]2CC3=CC(=O)CC[C@]3(C)[C@H]3CC[C@]4(C)C(=O)CC[C@H]4[C@H]23)cc1`, the inhibition at 12.5 µM in data set [1] was found to be 42.3%. In data set [2], the inhibition at 6.25 µM was found to be 45.1%.
For `CCOC(=O)CS[C@@H]1CC2=CC(=O)CC[C@]2(C)[C@H]2CC[C@]3(C)C(=O)CC[C@H]3[C@H]12`, the inhibition at 12.5 µM in data set [1] came out at 72.4%.
As to `C[C@]12CCC(=O)C=C1C[C@@H](SCCc1ccccc1)[C@@H]1[C@@H]2CC[C@]2(C)C(=O)CC[C@@H]12`, in data set [1], the inhibition at 12.5 µM was 82.8%. Besides, the inhibition at 6.25 µM in data set [2] turned out to be 75.7%. Further, in data set [3], the pKi is 7.21. The “inhibition (INH)” value in data set [4] was “Active”.
In the case of `C[C@]12CCC(=O)C=C1C[C@@H](SCCCc1ccccc1)[C@@H]1[C@@H]2CC[C@]2(C)C(=O)CC[C@@H]12`, the inhibition at 12.5 µM in data set [1] was found to be 66.4%. In addition, the inhibition at 6.25 µM in data set [2] came out at 68.4%.
For `COc1ccc(S[C@@H]2CC3=CC(=O)CC[C@]3(C)[C@H]3CC[C@]4(C)C(=O)CC[C@H]4[C@H]23)cc1`, in that order: 64.9% and 35.3%.
Regarding `COc1ccc(CS[C@@H]2CC3=CC(=O)CC[C@]3(C)[C@H]3CC[C@]4(C)C(=O)CC[C@H]4[C@H]23)cc1`, the inhibition at 12.5 µM in data set [1] worked out at 63%. The inhibition at 6.25 µM in data set [2] was determined as 64%. In addition, the pKi in data set [3] is 7.51. For the same molecule, in data set [4], the “inhibition (INH)” value is listed as “Active”.
With `C[C@]12CCC(=O)C=C1C[C@@H](Sc1ccc(N)cc1)[C@@H]1[C@@H]2CC[C@]2(C)C(=O)CC[C@@H]12`, the inhibition at 12.5 µM in data set [1] was 95%. Further, the inhibition at 6.25 µM in data set [2] came out at 55.6%. In addition, the pKi in data set [3] was 7.74. The “inhibition (INH)” value in data set [4] is “Active”.

Broadly, the inhibition is the share of the control response that was lost under treatment. By pKi is commonly meant the Ki on a negative log10 scale, so that one unit is a factor of ten.
